High-throughput results (PubChem BioAssay)
Compounds with a hit are over-represented: about 5.9% of the library has one in this group of screens.
PTK2B oligo ant = antagonists of human Pyk2 oligomerization; Q14289; Q293 cells, Pyk2 FERM NanoBiT luminescence; stronger effect = lower value; z-score (the deposit names both 25 µM and 10 µM); 0.83% of 99,000 active; AID 1347419;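 active means Z-score of -3 or lower, scaled per plate to the spread of control and sample wells; inactive means z-score above -3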;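 further: negative z-score means lost luminescence so less FERM oligomerization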
Phagocyt inh = inhibitors of macrophage phagocytosis; inhibition, % at 5 µM; J774A.1 macrophage IgG-bead phagocytosis, imaging; 0.07% of 110,000 active;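 active means inhibition above the mean of the plate negative controls plus 5 SD, cut at about 13% in these data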;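 further: phagocytic index as fraction of beads internalized from green versus red external bead signal; plate controls were DMSO negative control for no effect and cytochalasin-D positive control for full effect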
Measles CPE = protection of cells from measles virus. Measles virus-infected cells, CPE protection, absorbance. protection (pct of control), % at 4 µM. 1.5% of 140,000 active. AID 841; in the data active means protection mostly above about 24%, no sharp cut-off; inactive means mostly below about 26%
hDAT+cocaine = changed human dopamine transporter uptake under cocaine IC80 | LLC-PK1 hDAT cells, [14C]-dopamine uptake with cocaine IC80; actives deviate in either direction | B-score at 10 µM | 1.3% of 110,000 active;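 active means Z score or B-score, a plate-position-corrected score, falls beyond the plate's 99.7% confidence bounds, in either direction; inactive means both scores lie inside the 99.7% bounds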;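 further: scored against the spread of the other compound wells on the same plate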
Cav32 inh = human Cav3.2 channel inhibition, primary screen. Cav3.2-expressing cells, Fluo-4 calcium fluorescence FDSS; stronger effect = lower value. B-score at 10 µM. 4% of 100,000 active. AID 449739;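 active means single-dose well whose peak fluorescence ratio is a statistical outlier from its plate by either plate-standardised score or position-corrected B-score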
HIV Rev-RRE inh = inhibitors of HIV-1 Rev-RRE RNA interaction. Rev peptide-RRE RNA binding, FRET. inhibition, % at 8 µM. 0.79% of 97,000 active;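 active means inhibition above the screen-wide mean plus 3 SD, cut at about 35% in these data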;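 further: 0% = median DMSO wells and 100% = median Neomycin B control wells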
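Test system: Cy5-tagged RRE RNA duplex with fluorescein-tagged Rev peptide | Read-out: % inhibition of FRET ratio versus controls | Probe or stimulus: Labelled Rev peptide | Incubation: 5 min RNA-compound premix plus 15 min binding step, 25 °C | Technique: FRET fluorescence readout | Benchmarks: DMSO low control, neomycin B high control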
Numbers without * were called inactive.

How did CC(NC(=O)CSc1nc2sc3c(c2c(=O)n1-c1ccccc1)CCCC3)c1ccccc1 (configuration not stated) do in these assays?
PTK2B oligo ant: -1.9; Measles CPE: 3; hDAT+cocaine: -0.58; Cav32 inh: -6.5*; HIV Rev-RRE inh: 2

What do the screens show for `COc1ccc(-n2c(Cc3cccn3C)nnc2SCC(N)=O)cc1`?
Phagocyt inh: 0; Measles CPE: 9; hDAT+cocaine: 0.2; Cav32 inh: -0.28; HIV Rev-RRE inh: -1

How did COc1ccc(N2CCN(C(=O)c3cc4c(-c5cccc(OC)c5)nn(C)c4s3)CC2)cc1 do in these assays?
PTK2B oligo ant: -0.06; Phagocyt inh: -3; Measles CPE: 12; hDAT+cocaine: 2*; Cav32 inh: -0.58

How did O=C(CCn1c(=S)[nH]c2ccccc2c1=O)NCC1CCCO1 (configuration not stated) do in these assays?
PTK2B oligo ant: 0.02; Measles CPE: 29; hDAT+cocaine: 0.4; Cav32 inh: -4.5*; HIV Rev-RRE inh: 5

How did COc1cccc(NC(=O)COC(=O)c2cccnc2)c1 do in these assays?
PTK2B oligo ant: 0.6; Phagocyt inh: 0; Measles CPE: 21; hDAT+cocaine: 0.47; Cav32 inh: -0.023; HIV Rev-RRE inh: 6

Results for C/C=C/C=C\C(=O)Nc1cccc(C2=NOC3(C2)C[C@@H](C(N)=O)N(C(=O)c2cc([N+](=O)[O-])cc([N+](=O)[O-])c2C)C3)c1 (some centres not stated) ?
hDAT+cocaine: -1.1; Cav32 inh: 0.63

How did O=c1c2ccccc2nc(CSc2ncnc3nc[nH]c23)n1-c1cccc(C(F)(F)F)c1 do in these assays?
PTK2B oligo ant: -0.33; Phagocyt inh: 4; Measles CPE: 27*; hDAT+cocaine: 0.27; Cav32 inh: 2.2; HIV Rev-RRE inh: 7

What do the screens show for `CC(C)CCNC(=O)CO/N=C/c1ccccc1OC(F)F`?
Phagocyt inh: -6; Measles CPE: 22

How did Cc1cc(Br)ccc1OCC(=O)N(Cc1nc(-c2ccccc2)no1)C(C)C do in these assays?
PTK2B oligo ant: -0.46; Phagocyt inh: -1; Measles CPE: 8; hDAT+cocaine: -1.3; Cav32 inh: -4.8*; HIV Rev-RRE inh: 7

Results for CCc1cc2c(=O)c(Oc3ccccc3)c(C)oc2cc1O ?
PTK2B oligo ant: -1.9; Phagocyt inh: -1; Measles CPE: 11; hDAT+cocaine: -2.5*; Cav32 inh: 0.39; HIV Rev-RRE inh: 5

What do the screens show for `CCOC(=O)C1=C(C)N=C2SC(C)C(=O)N2C1/C=C/c1ccccc1OC` (configuration not stated)?
PTK2B oligo ant: 0.77; Phagocyt inh: 0; Measles CPE: 2; hDAT+cocaine: 0.021; Cav32 inh: -5.2*; HIV Rev-RRE inh: 11

What do the screens show for `Cc1ccc(NC(=O)CN(C)C(=O)c2ccc(C(F)(F)F)cc2)cc1`?
Phagocyt inh: -1; Measles CPE: 6

Results for Cc1ccc(N2C(=O)CSC23C(=O)Nc2ccccc23)cc1 (configuration not stated) ?
PTK2B oligo ant: -0.51; Phagocyt inh: 1; Measles CPE: 4; hDAT+cocaine: 0.72; Cav32 inh: -0.73; HIV Rev-RRE inh: 6

How did CCC(=O)N1CCN(c2ccc(Cl)cc2NC(=O)Cc2ccccc2)CC1 do in these assays?
PTK2B oligo ant: -1.4; Phagocyt inh: -1; Measles CPE: 1; hDAT+cocaine: 0.47; Cav32 inh: -6*; HIV Rev-RRE inh: 5

What do the screens show for `Cc1cccc(C)c1OCC(=O)Nc1cccc(NC(=O)c2ccco2)c1`?
PTK2B oligo ant: -0.26; Measles CPE: 27; hDAT+cocaine: -0.034; Cav32 inh: -4.8*; HIV Rev-RRE inh: 7

Results for CC(C)c1ccc(-c2nn(-c3ccccc3)cc2C2C(C#N)=C(N)OC3=C2C(=O)CC(C)(C)C3)cc1 (configuration not stated) ?
PTK2B oligo ant: -0.91; Measles CPE: 10; hDAT+cocaine: 0.53; Cav32 inh: -5.3*; HIV Rev-RRE inh: 14

Results for COc1ccc(CN(C)CC(=O)Nc2cc(OC)c([N+](=O)[O-])cc2C)c(OC)c1 ?
Measles CPE: 16

What do the screens show for `Nc1c(C(=O)Nc2ccc(F)cc2)sc2nc(-c3ccco3)ccc12`?
PTK2B oligo ant: 0.16; Phagocyt inh: 0; Measles CPE: 5; hDAT+cocaine: 0.5; Cav32 inh: -1; HIV Rev-RRE inh: 46*

What do the screens show for `Cc1cc(C)c(NC(=O)CSc2ccc3nnc(CCNC(=O)c4ccccc4)n3n2)c(C)c1`?
PTK2B oligo ant: -0.22; Phagocyt inh: -5; Measles CPE: 19

What do the screens show for `COc1ccc(OCCSc2nnc3sc4ccccc4n23)cc1`?
PTK2B oligo ant: 1.4; Phagocyt inh: 1; Measles CPE: 47*; hDAT+cocaine: -1.1; Cav32 inh: -0.27; HIV Rev-RRE inh: 9

What do the screens show for `COc1ccc(CNS(=O)(=O)c2ccccc2Br)cc1`?
hDAT+cocaine: 0.28; Cav32 inh: -1.1

What do the screens show for `CCOC(=O)c1ccccc1NC(=O)CSc1ccccc1`?
PTK2B oligo ant: -2.2; Measles CPE: 9; hDAT+cocaine: 0.23; Cav32 inh: -2; HIV Rev-RRE inh: 18

Results for N#Cc1c(C(F)(F)F)cc(-c2cccc(Cl)c2)[nH]c1=O ?
PTK2B oligo ant: 0.71; Phagocyt inh: 0; Measles CPE: 9; hDAT+cocaine: -0.94; Cav32 inh: -2.7*; HIV Rev-RRE inh: 7

How did Cc1ccc(C(=O)C(OC(=O)CN2C(=O)c3ccccc3C2=O)c2ccccc2)cc1 (configuration not stated) do in these assays?
PTK2B oligo ant: -0.25; Phagocyt inh: 6; Measles CPE: 40; hDAT+cocaine: 1.1; Cav32 inh: -5.9*; HIV Rev-RRE inh: 16

What do the screens show for `Cc1ccc(/C=C/C(=O)c2ccccc(=O)c2O)cc1C`?
Phagocyt inh: -2; Measles CPE: 8

What do the screens show for `CN(C(=S)NC(=O)CCCOc1ccc(Cl)cc1Cl)c1ccccc1`?
PTK2B oligo ant: 0.05; Phagocyt inh: 2; Measles CPE: 6; hDAT+cocaine: 1.1; Cav32 inh: -3.7*; HIV Rev-RRE inh: -3

What do the screens show for `CC(=O)N1C(=O)c2cccc3cccc(c23)C(=O)N1C(C)=O`?
Phagocyt inh: 0; Measles CPE: 54*; hDAT+cocaine: -0.15; Cav32 inh: -0.075; HIV Rev-RRE inh: 5

How did COc1cc(OC)cc(-c2nnc(SCC(=O)N3c4ccccc4Sc4ccccc43)o2)c1 do in these assays?
PTK2B oligo ant: 0.44; hDAT+cocaine: 0.19; Cav32 inh: -2.7; HIV Rev-RRE inh: 11

Results for c1cc(-c2cc3cc(N4CCOCC4)ccc3o2)cs1 ?
hDAT+cocaine: 1.1; Cav32 inh: 0.11
